Only some compounds are listed: those with a hit (about 1.8% of all), similar ones and a draw of the others.
MC4R barr agon: agonists of human melanocortin 4 receptor (MC4R) beta-arrestin; hit rate 0.98% among 360,000; AID 540308; activation, % at 8.9 µM; P32245; U2OS MC4R beta-arrestin complementation, luminescence; percent of melanotan II response, DMSO zero;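 active = activation above a per-plate cutoff, the mean activation of sample wells on that plate plus 3 SD, cut at about 8% in these data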
Target sequence (P32245 whole entry, looked up): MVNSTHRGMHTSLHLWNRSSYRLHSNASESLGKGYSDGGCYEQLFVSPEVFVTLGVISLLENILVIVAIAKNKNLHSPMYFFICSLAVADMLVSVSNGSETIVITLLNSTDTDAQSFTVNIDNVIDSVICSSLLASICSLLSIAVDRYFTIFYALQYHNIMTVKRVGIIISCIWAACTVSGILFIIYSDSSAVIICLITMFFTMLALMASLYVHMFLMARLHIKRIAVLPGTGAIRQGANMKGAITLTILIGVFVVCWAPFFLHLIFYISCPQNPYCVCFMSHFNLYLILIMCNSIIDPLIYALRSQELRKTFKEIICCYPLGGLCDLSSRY
NTR1 ag: activates human neurotensin receptor 1. P30989. NTR1-U2OS beta-arrestin-GFP spot imaging, agonist mode. activation, % at 20 µM. hit rate 0.17% among 330,000. AID 493036;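 active = activation at or above 40% of the spot to cytoplasm intensity ratio, with at least 20 cells analyzed; inconclusive = wells under 20 cells, flagged as cytotoxic or low count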
Target sequence (P30989 whole entry, looked up): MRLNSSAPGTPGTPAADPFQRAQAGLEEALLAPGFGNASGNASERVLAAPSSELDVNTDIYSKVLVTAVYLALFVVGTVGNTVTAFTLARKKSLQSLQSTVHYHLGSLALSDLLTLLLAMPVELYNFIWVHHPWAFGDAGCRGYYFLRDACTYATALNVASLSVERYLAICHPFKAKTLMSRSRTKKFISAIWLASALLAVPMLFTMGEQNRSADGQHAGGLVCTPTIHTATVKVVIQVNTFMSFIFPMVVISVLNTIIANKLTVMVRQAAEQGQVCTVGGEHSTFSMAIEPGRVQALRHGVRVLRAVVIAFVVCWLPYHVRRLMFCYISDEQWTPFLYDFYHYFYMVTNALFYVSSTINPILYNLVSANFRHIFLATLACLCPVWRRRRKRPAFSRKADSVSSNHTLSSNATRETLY
MC4R antagonist: blocks human MC4R cAMP signaling | MC4R-expressing cells, MTII-stimulated cAMP, LANCE TR-FRET | P32245 | hit rate 0.48% among 360,000 | inhibition, % at 6.5 µM;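 active = inhibition above its plate's cutoff, the mean of tested wells on that plate plus 3 SD, cut at about 29% in these data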
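Assay system: U2OS-MC4R stable cell line; Also added: Melanotan II; Technique: Eu-cAMP/anti-cAMP TR-FRET, emission 671 nm; Times: 30-min compound, 1-h challenge, 1-h detection, room temperature.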
AI-2 QS mod: modulates the Vibrio harveyi AI-2 quorum sensing system; hit rate 0.4% among 300,000; Vibrio harveyi JMH597 AI-2 luminescence/OD600 ratio, 9 h; active compounds read low; strain lacks LuxN and CqsS sensors; 0 = neutral-control median; AID 2094; activity change, % at 7.5 µM; in the data active = activity change below about -75%, passing the limit was not always enough; inconclusive = no clear call, values can overlap the other calls;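 note: luminescence divided by OD600 gain over 9 h not by final OD600 alone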
JMH597 growth: retest: inhibitors of Vibrio harveyi JMH597 growth; growth inhibition, % at 7.5 µM; AID 2726; OD600 absorbance, 9 h; lacks LuxN and CqsS sensors; shares compounds with AI-2 QS mod; hit rate 1% among 750;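 active = every replicate shows growth inhibition above 50%; inconclusive = at least half, but not all, replicates pass that cutoff; inactive = fewer than half of replicates pass it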
BB721 const-QS lum: retest counter-screen: BB721 constitutive quorum sensing luminescence decrease; shares compounds with AI-2 QS mod; Vibrio harveyi BB721 luminescence, 9 h; inhibition, % at 7.5 µM; hit rate 95% among 750;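 active = inhibition above about 80% in every replicate, not just on average, limit read from the data; inconclusive = at least half of replicates past the limit, but not all; inactive = fewer than half of replicates past the limit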
BB721 growth: retest Vibrio harveyi BB721 growth inhibition. shares compounds with AI-2 QS mod. OD600 absorbance, 9 h. growth inhibition, % at 7.5 µM. hit rate 3% among 750. AID 2728;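 active = every replicate shows growth inhibition above 50%; inconclusive = at least half but not all replicates above 50% inhibition; inactive = under half of replicates above 50% inhibition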
AI-2 QS JMH597: Vibrio harveyi AI-2 signaling luminescence modulation – JMH597 strain, confirmation | shares compounds with AI-2 QS mod | Vibrio harveyi JMH597 AI-2 quorum sensing luminescence, 9 h; luxN and CqsS knockout, AI-2 only | inhibition, % at 7.5 µM | hit rate 97% among 750 | AID 2736;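 active = every replicate shows more than 75% inhibition of signal versus neutral control wells; inconclusive = half to three quarters of replicates exceed 75% inhibition; inactive = fewer than half of replicates exceed 75% inhibition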
NTR1 ag conf: NTR1 (human) agonism, confirmed | shares compounds with NTR1 ag | NTR1-U2OS beta-arrestin-GFP translocation imaging | activation, % at 20 µM | hit rate 38% among 480;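 active = mean activation at 20 µM of at least 40%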
cAMP nonselect: U2OS forskolin cAMP inhibition counter-screen. AID 602193. shares compounds with MC4R antagonist. inhibition, % at 6.5 µM. parental U2OS, LANCE TR-FRET. hit rate 26% among 1,600;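 active = mean inhibition over triplicates above the low-control well mean plus 3 SD, set per campaign, cut at about 13% in these data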;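 note: signal is single emission at 671 nm which falls as cellular cAMP rises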
MC4R cAMP antag: human MC4R cAMP antagonism confirmation; AID 602195; MC4R-expressing cells, MTII-stimulated cAMP, TR-FRET; inhibition, % at 6.5 µM; hit rate 27% among 1,600; shares compounds with MC4R antagonist; in the data active = inhibition above about 29%
MC4R barr conf: human MC4R beta-arrestin agonism confirmation | shares compounds with MC4R barr agon | U2OS MC4R beta-arrestin recruitment, luminescence; scaled DMSO 0%, Melanotan II 100% | activation, % at 8.9 µM | hit rate 31% among 2,400 | AID 602192;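 active = mean activation across replicates above the hit cutoff set in the earlier primary screen, cut at about 8% in these data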
MOR-DOR barr ag: activates mu-delta opioid heterodimer, MC4R agonist counter-screen | activation, % at 9.2 µM | U2OS PathHunter beta-arrestin, beta-gal luminescence; percent of deltorphin B response, DMSO zero | shares compounds with MC4R barr agon | AID 602194 | hit rate 5.8% among 2,400;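 active = mean activation across replicates exceeds the hit threshold derived in the earlier primary screen, cut at about 18% in these data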
Of the large screens only hits and unclear results are named; the others gave an inactive call (follow-up assays come after a bar, where shown).

NS(=O)(=O)c1ccc(CCNC(=O)CCc2nc3sc4c(c3c(=O)[nH]2)CCCC4)cc1	none
Cc1cccc(S(=O)(=O)Nc2cc(Cl)ccc2N2CCOCC2)c1	none (no result: AI-2 QS mod)
O=C1Nc2cc(C(=O)NCCCN3CCOCC3)ccc2S/C1=C/c1cccc(Cl)c1	NTR1 ag 44 | NTR1 ag conf inactive
O=C(OCC(=O)N1CCCC1)c1c(Cl)ccc(Cl)c1Cl	none
COc1cccc(-c2csc(NC(=O)Nc3ccccc3)n2)c1	NTR1 ag 72 | NTR1 ag conf inactive
O=C(NCc1ccccc1)c1nc2ccccc2s1	AI-2 QS mod inconclusive | JMH597 growth inactive | BB721 const-QS lum 91 | BB721 growth inactive | AI-2 QS JMH597 94
COc1ccc(C2CC(c3ccc4ccccc4c3)=NN2C(=O)CN2CCC(C(N)=O)CC2)cc1 (stereo not given)	none
COc1ccc(S(=O)(=O)Nc2ccccc2C(=O)Nc2nc(-c3ccc(F)cc3)cs2)cc1OC	NTR1 ag 45 | NTR1 ag conf inactive
CCOC(=O)C1CCN(C(=O)C2CCN(S(=O)(=O)c3cc(Cl)ccc3OCC)CC2)CC1	none
Cc1ccc(S(=O)(=O)Nc2ccc(Nc3ccccc3)cc2)cc1	MC4R barr agon 9.7, AI-2 QS mod -97 | JMH597 growth inactive | BB721 const-QS lum 100 | BB721 growth inactive | AI-2 QS JMH597 100 | MC4R barr conf inactive | MOR-DOR barr ag inactive
CC(=O)N1CCN(CC(=O)NC(=O)Nc2ccc3c(c2)OCCO3)CC1	none
Cc1ccc(COC(=O)c2ccc3ccccc3n2)cc1	AI-2 QS mod -91 | JMH597 growth inactive | BB721 const-QS lum 98 | BB721 growth inactive | AI-2 QS JMH597 99
Cc1ccc(CSc2nnc(-c3cccnc3)o2)cc1	AI-2 QS mod -96 | JMH597 growth inactive | BB721 const-QS lum 99 | BB721 growth inactive | AI-2 QS JMH597 99
COc1ccccc1C(=O)Oc1ccccc1C(=O)Nc1ccccc1	none
COc1cc(NC(=O)C2=C(C)OCCS2)c(Cl)cc1C(=O)NCCN(C)C	none
COc1ccc(C2c3cc4c(cc3OC(N3CCOCC3)C2C)OCO4)c(OC)c1 (stereo not given)	none (no result: NTR1 ag, AI-2 QS mod)
Clc1cccc(CON/C=N/c2ncnc3sccc23)c1	AI-2 QS mod -92 | JMH597 growth inactive | BB721 const-QS lum 96 | BB721 growth inactive | AI-2 QS JMH597 98
CCOc1cccc(CN2CCC(Oc3ccc(C(=O)N4CCCC4)cc3)CC2)c1O	none (no result: NTR1 ag, AI-2 QS mod)
COC(=O)c1ccc(NC(=O)CN2C(=O)c3ccccc3S2(=O)=O)cc1	AI-2 QS mod -90 | JMH597 growth inactive | BB721 const-QS lum 96 | BB721 growth inactive | AI-2 QS JMH597 97
O=C(COC(=O)c1cccnc1Cl)NC(=O)c1ccc(OC(F)F)cc1	none (no result: AI-2 QS mod)
CC(=O)Nc1ccc(C(=O)OCC(=O)NCc2ccc(Cl)cc2)cc1	none (no result: MC4R barr agon, MC4R antagonist)
CCOC(=O)c1cccc(NC(=O)C(C)N2C(=O)c3ccccc3C2=O)c1 (stereo not given)	AI-2 QS mod -95 | JMH597 growth inactive | BB721 const-QS lum 99 | BB721 growth inactive | AI-2 QS JMH597 99
COc1ccc(NC(=O)CN(c2ccc(OC)c(Cl)c2)S(=O)(=O)c2ccccc2)cc1	AI-2 QS mod inconclusive | JMH597 growth inactive | BB721 const-QS lum inactive | BB721 growth inactive | AI-2 QS JMH597 inactive
Cc1cccc(OCC(=O)Nc2cc(C)ccc2O)c1	AI-2 QS mod -85 | JMH597 growth inactive | BB721 const-QS lum 96 | BB721 growth inactive | AI-2 QS JMH597 97
CC1(c2ccc(OC(F)F)cc2)NC(=O)N(CC(=O)Nc2ccc(Cl)cc2F)C1=O (stereo not given)	AI-2 QS mod -94 | JMH597 growth inactive | BB721 const-QS lum 96 | BB721 growth inactive | AI-2 QS JMH597 96
Cc1ccc(NC(=O)Cn2nc(C)c3ccccc3c2=O)cc1	AI-2 QS mod -85 | JMH597 growth inactive | BB721 const-QS lum 97 | BB721 growth inactive | AI-2 QS JMH597 98
O=C1Nc2cc(C(=O)NCCCN3CCOCC3)ccc2S/C1=C/c1ccccc1F	none
CC(=O)c1cccc(OCC(O)CNCCOc2ccc(C)cc2)c1 (stereo not given)	none (no result: AI-2 QS mod)
CCCCCC(=O)Nc1cccc(C2=NOC3(C2)C[C@H](C(N)=O)N(C(=O)COc2ccc(Cl)cc2)C3)c1 (stereo not given in full)	NTR1 ag 42 | NTR1 ag conf inactive
Oc1ccc(C[C@@H]2CNC(=S)N2CCCCC2CCCCC2)cc1	MC4R barr agon 14, NTR1 ag 44, AI-2 QS mod -92 | JMH597 growth inactive | BB721 const-QS lum 92 | BB721 growth inactive | AI-2 QS JMH597 96 | NTR1 ag conf inactive | MC4R barr conf 11 | MOR-DOR barr ag inactive
COc1ccccc1OCC(=O)Nc1ccc(Cl)cc1	none
O=C(Nc1ccc(Cl)c(Cl)c1)Nc1nc(-c2ccccc2)cs1	NTR1 ag 47 | NTR1 ag conf inactive
CC(=O)c1cccc(NC(=O)COC(=O)c2ccccc2C)c1	MC4R antagonist 38, AI-2 QS mod -90 | JMH597 growth inactive | BB721 const-QS lum 98 | BB721 growth inactive | AI-2 QS JMH597 99 | cAMP nonselect inactive | MC4R cAMP antag inactive
Cc1ccc(C(=O)NC(=S)N2CCN(C)CC2)cc1Br	none
Cc1ccc(C)c(N2CCN(S(=O)(=O)c3ccc4c(c3)NC(=O)CS4)CC2)c1	none
COCCN(CC(=O)Nc1cccc(C)c1C)C(=O)c1cc2c(s1)CCC2	none (no result: AI-2 QS mod)
